From ChEMBL document CHEMBL1641569, “Synthetic conjugates of genistein affecting proliferation and mitosis of cancer cells” (Bioorg Med Chem, 2011)
Calls of active or inactive are those of the source. The rule behind the calls is not given here.

What was measured:
[1] = test system: HCT-116; experiment: Cytotoxicity against human HCT116 cells after 72 hrs by MTT assay; format: functional, cell-based; settings: HCT-116, 72 h
[2] = test system: DU-145; experiment: Cytotoxicity against human DU145 cells after 72 hrs by MTT assay; format: functional, cell-based; settings: DU-145, 72 h
Method in brief: (§1)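 Cells seeded at 2 × 10³ per well, 24 h later exposed continuously 72 h to varying concentrations; then 0.5 mg/mL MTT in phenol red-free DMEM 3 h at 37 °C, formazan dissolved in 2-propanol/HCl, OD 570 nm. Viability relative to DMSO vehicle; IC50 = concentration reducing viability by 50%; triplicate wells, at least three independent experiments, mean ± SD.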

[3] = test system: HCT-116; experiment: Inhibition of mitosis in human HCT116 cells assessed as appearance of tripolar and multipolar spindle at 10 uM after 24 hrs by immunofluorescence assay; format: functional; set-up: scale not given: the % may be the effect or the level left
Method in brief: (§2)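 Cells treated 24 h on chamber slides, fixed in ice-cold methanol, blocked with 1% goat serum, stained with mouse anti-β-tubulin (1:50) then FITC anti-mouse, DAPI counterstained; 100 mitotic cells per treatment scored at 100× oil for spindle type (normal bipolar, bipolar with lagging chromosomes, tri/multipolar, monopolar). Mean ± SD of two experiments.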

[4] = test system: HCT-116; experiment: Induction of apoptosis in human HCT116 cells assessed as appearance of hypodiploid nucleus at 5 to 20 uM after 48 hrs by flow cytometry; format: functional, cell-based
Method in brief: (§3)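 Subconfluent cultures exposed continuously to compound; floating and trypsinized adherent cells pooled, PBS-washed, fixed in ice-cold 70% ethanol 30 min, RNase (100 µg/mL) treated, stained with propidium iodide, DNA content measured by flow cytometry to give G1, S, G2/M, apoptotic (sub-G1) and polyploid fractions. Experiments repeated at least twice.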

[5] = Inhibition of tubulin polymerization after 1 hr
Method in brief: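 Cell-free assay: >97% pure tubulin in G-PEM buffer (80 mM PIPES, 2 mM MgCl2, 0.5 mM EGTA, 1 mM GTP, pH 6.9) plus 5% glycerol, with vehicle, compound (10, 20, 50 µM) or 3 µM paclitaxel, in pre-warmed plate at 37 °C; absorbance at 340 nm read every minute for 1 h. Repeated twice.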

[6] = test system: HCT-116; experiment: Cytotoxicity against p53-deficient human HCT116 cells after 72 hrs by MTT assay; format: functional, cell-based; settings: HCT-116, 72 h; method in brief: as §1
[7] = test system: HCT-116; experiment: Inhibition of mitosis in human HCT116 cells assessed as appearance of monopolar spindle at 5 uM after 24 hrs by immunofluorescence assay; format: functional; set-up: scale not given: the % may be the effect or the level left; method in brief: as §2
[8] = test system: HCT-116; experiment: Inhibition of mitosis in human HCT116 cells assessed as appearance of bipolar spindle with large mass of lagging chromosomes at spindle poles at 5 uM after 24 hrs by immunofluorescence assay; format: functional; set-up: scale not given: the % may be the effect or the level left; method in brief: as §2
[9] = test system: HCT-116; experiment: Cytotoxicity against human HCT116 cells harboring p53 protein after 72 hrs by MTT assay; format: functional, cell-based; settings: HCT-116, 72 h; method in brief: as §1
[10] = test system: HCT-116; experiment: Inhibition of mitosis in human HCT116 cells assessed as appearance of bipolar spindle with large mass of lagging chromosomes at spindle poles at 10 uM after 24 hrs by immunofluorescence assay; format: functional; set-up: scale not given: the % may be the effect or the level left; method in brief: as §2
[11] = test system: Caco-2; experiment: Cytotoxicity against human Caco2 cells after 72 hrs by MTT assay; format: functional, cell-based; settings: Caco-2, 72 h; method in brief: as §1
[12] = test system: HCT-116; experiment: Induction of senescence in human HCT116 cells assessed as beta galactosidase activity at 20 uM
[13] = test system: PC-3; experiment: Cytotoxicity against human PC3 cells after 72 hrs by MTT assay; format: functional, cell-based; settings: PC-3, 72 h; method in brief: as §1
[14] = test system: LoVo; experiment: Cytotoxicity against human LoVo cells after 72 hrs by MTT assay; format: functional, cell-based; method in brief: as §1
[15] = test system: HCT-116; experiment: Inhibition of mitosis in human HCT116 cells assessed as appearance of monopolar spindle at 10 uM after 24 hrs by immunofluorescence assay; format: functional; set-up: scale not given: the % may be the effect or the level left; method in brief: as §2
[16] = test system: HCT-116; experiment: Induction of apoptosis in human HCT116 cells assessed as appearance of tetraploid nucleus at 5 to 20 uM after 48 hrs by flow cytometry; format: functional, cell-based; method in brief: as §3
[17] = test system: HCT-116; experiment: Inhibition of mitosis in human HCT116 cells assessed as appearance of normal bipolar spindle at 10 uM after 24 hrs by immunofluorescence assay; format: functional; set-up: scale not given: the % may be the effect or the level left; method in brief: as §2
[18] = test system: HCT-116; experiment: Inhibition of mitosis in human HCT116 cells assessed as appearance of monopolar spindle at 20 uM after 24 hrs by immunofluorescence assay; format: functional; set-up: scale not given: the % may be the effect or the level left; method in brief: as §2
[19] = test system: AGS; experiment: Cell cycle arrest in human AGS cells assessed as accumulation at G2/M phase at 20 uM after 24 hrs by propidium iodide staining-based flow cytometry; format: functional; method in brief: as §3
[20] = test system: HCT-116; experiment: Inhibition of mitosis in human HCT116 cells assessed as appearance of tripolar and multipolar spindle at 20 uM after 24 hrs by immunofluorescence assay; format: functional; set-up: scale not given: the % may be the effect or the level left; method in brief: as §2
[21] = test system: MCF7; experiment: Cytotoxicity against human MCF7 cells after 72 hrs by SRB assay; format: functional, cell-based; settings: MCF7, 72 h
Method in brief: (§4)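 Cells plated at 2 × 10³ per well 24 h before continuous 72 h exposure to a concentration series; fixed with cold 50% TCA 1 h at 4 °C, stained with 0.4% sulforhodamine B in 1% acetic acid 30 min, bound dye extracted in 10 mM Tris base, OD 540 nm. Viability as % of DMSO control; IC50 = concentration reducing viability 50%; triplicates, ≥3 experiments.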

[22] = test system: SK-BR-3; experiment: Cytotoxicity against human SKBR3 cells after 72 hrs by SRB assay; format: functional, cell-based; settings: SK-BR-3, 72 h; method in brief: as §4
[23] = test system: HCT-116; experiment: Induction of apoptosis in p53-deficient human HCT116 cells assessed as effect on apoptotic index at 20 uM after 72 hrs by DNA laddering assay; format: functional
Method in brief: (§5)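 Floating and trypsin-detached adherent cells pooled, cytospun, fixed and TUNEL-labelled; apoptotic index scored among 500 nuclei, three experiments. In parallel, DNA extracted (proteinase K/SDS overnight 56 °C, phenol/chloroform, RNase A) and run on 1.8% agarose/ethidium bromide gel in 0.5× TBE for laddering. Controls received 0.2% DMSO; 24, 48, 72 h treatments.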

[24] = test system: AGS; experiment: Cytotoxicity against human AGS cells after 72 hrs by MTT assay; format: functional, cell-based; method in brief: as §1
[25] = test system: HCT-116; experiment: Induction of apoptosis in human HCT116 cells assessed as effect on apoptotic index at 20 uM after 72 hrs by DNA laddering assay; format: functional; method in brief: as §5
[26] = test system: HCT-116; experiment: Inhibition of mitosis in human HCT116 cells assessed as appearance of bipolar spindle with large mass of lagging chromosomes at spindle poles at 20 uM after 24 hrs by immunofluorescence assay; format: functional; set-up: scale not given: the % may be the effect or the level left; method in brief: as §2
[27] = test system: A549; experiment: Cell cycle arrest in human A549 cells assessed as accumulation at G2/M phase at 20 uM after 24 hrs by propidium iodide staining-based flow cytometry; format: functional; method in brief: as §3
[28] = test system: HCT-116; experiment: Cell cycle arrest in human HCT116 cells assessed as accumulation at G2/M phase after 24 hrs by propidium iodide staining-based flow cytometry; format: functional; method in brief: as §3
[29] = test system: HCT-116; experiment: Inhibition of mitosis in human HCT116 cells assessed as appearance of tripolar and multipolar spindle at 5 uM after 24 hrs by immunofluorescence assay; format: functional; set-up: scale not given: the % may be the effect or the level left; method in brief: as §2
[30] = test system: HCT-116; experiment: Inhibition of mitosis in human HCT116 cells assessed as mitotic index at 20 uM after 24 hrs by fluorescence assay; format: functional
Method in brief: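 Cells treated 24 h, collected as for cell cycle analysis, cytospun, fixed in cold methanol, stained with 3 µM DAPI; mitotic cells counted among 1000 cells under 40× objective. Mean ± SD from three independent experiments.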

[31] = test system: T98G; experiment: Cytotoxicity against human T98G cells after 72 hrs by SRB assay; format: functional, cell-based; method in brief: as §4
[32] = test system: DU-145; experiment: Cell cycle arrest in human DU145 cells assessed as accumulation at G2/M phase at 20 uM after 24 hrs by propidium iodide staining-based flow cytometry; format: functional; method in brief: as §3
[33] = test system: HCT-116; experiment: Inhibition of mitosis in human HCT116 cells assessed as appearance of normal bipolar spindle at 20 uM after 24 hrs by immunofluorescence assay; format: functional; set-up: scale not given: the % may be the effect or the level left; method in brief: as §2
[34] = test system: HCT-116; experiment: Induction of apoptosis in human HCT116 cells assessed as appearance of hypodiploid nucleus at 20 uM after 72 hrs by TUNEL assay; format: functional, cell-based; method in brief: as §5
[35] = test system: HCT-116; experiment: Inhibition of mitosis in human HCT116 cells assessed as appearance of normal bipolar spindle at 5 uM after 24 hrs by immunofluorescence assay; format: functional; set-up: scale not given: the % may be the effect or the level left; method in brief: as §2
[36] = test system: A549; experiment: Cytotoxicity against human A549 cells after 72 hrs by SRB assay; format: functional, cell-based; settings: A549, 72 h; method in brief: as §4
[37] = test system: LNCaP; experiment: Cytotoxicity against human LNCAP cells after 72 hrs by SRB assay; format: functional, cell-based; method in brief: as §4
[38] = test system: HT-29; experiment: Cytotoxicity against human HT-29 cells after 72 hrs by SRB assay; format: functional, cell-based; settings: HT-29, 72 h; method in brief: as §4
[39] = test system: HCT-116; experiment: Induction of apoptosis in human HCT116 cells harboring p53 protein assessed as effect on apoptotic index at 20 uM after 72 hrs by DNA laddering assay; format: functional; method in brief: as §5
[40] = test system: HCT-116; experiment: Cell cycle arrest in human HCT116 cells assessed as accumulation at G2/M phase at 5 to 20 uM after 24 hrs by propidium iodide staining-based flow cytometry; format: functional; method in brief: as §3

`CC(=O)OC[C@H]1O[C@@H](O[C@H]2C=C[C@@H](OCCCCCOc3cc(O)c4c(=O)c(-c5ccc(O)cc5)coc4c3)O[C@@H]2COC(C)=O)[C@H](OC(C)=O)[C@@H](OC(C)=O)[C@H]1OC(C)=O` gave an IC50 [1] greater than 20 µM.

Compound `CC(=O)O[C@@H]1C=C[C@H](OCCCOc2cc(O)c3c(=O)c(-c4ccc(O)cc4)coc3c2)O[C@H]1C` has an IC50 [1] of 4.76 µM, an IC50 [2] of 14.5 µM and an Activity [3] of 15%. For the same compound, the Activity [4] was “Active”, the inhibition [5] was “Dose-dependent effect” and the IC50 [6] was 6.21 µM. For the same compound, the Activity [7] was 0%, the Activity [8] was 14% and the IC50 [9] was 4.76 µM. For the same compound, the Activity [10] was 38%, the IC50 [11] was 23.3 µM and the Activity [12] was 31%. It also gave an IC50 [13] of 10.7 µM, an IC50 [14] of 9.85 µM and an Activity [15] of 3%. For the same compound, the Activity [16] was “Active”, the Activity [17] was 44% and the Activity [18] was 2%. For the same compound, the Activity [19] was 39.7%, the Activity [20] was 42% and the IC50 [21] was 8.88 µM. The IC50 [22] was 28 µM, the Activity [23] was 15% and the IC50 [24] was 3.05 µM. It also gave an Activity [25] of 12%, an Activity [26] of 40% and an Activity [27] of 31.6%. The Activity [28] was “Dose-dependent effect”, the Activity [29] was 1% and the Activity [30] was 13.2. The IC50 [31] was 16.7 µM, the Activity [32] was 46.1% and the Activity [33] was 16%. For the same compound, the Activity [34] was “Active”, the Activity [35] was 85% and the IC50 [36] was 14.7 µM. For the same compound, the IC50 [37] was 18 µM, the IC50 [38] was 36.1 µM and the Activity [39] was 12%.

With `CC(=O)O[C@@H]1C=C[C@H](OCCOc2cc(O)c3c(=O)c(-c4ccc(O)cc4)coc3c2)O[C@H]1C` the IC50 [1] was 9.32 µM, the Activity [40] was “inactive” and the Activity [30] was 1.3.

With `O=c1c(-c2ccc(O)cc2)coc2cc(OCCO)cc(O)c12` the IC50 [1] was 25 µM.

In the case of `O=c1c(-c2ccc(O)cc2)coc2cc(O)cc(O)c12` [GENISTEIN], the IC50 [1] is reported as 34.9 µM, the IC50 [2] is reported as 47.3 µM and the IC50 [11] is reported as greater than 100 µM. For the same compound, the IC50 [13] was 65.2 µM, the IC50 [14] was 15.9 µM and the IC50 [21] was 62.7 µM. It also gave an IC50 [22] of 96.7 µM, an IC50 [24] of 41.7 µM and an Activity [30] of 1.8. For the same compound, the IC50 [31] was 89.4 µM, the IC50 [36] was 43.1 µM and the IC50 [37] was 30.7 µM. The IC50 [38] was 52.8 µM.

With `CC(=O)OC[C@H]1O[C@H](OCCCCCOc2cc(O)c3c(=O)c(-c4ccc(O)cc4)coc3c2)C=C[C@@H]1OC(C)=O` the IC50 [1] was 8.45 µM, the Activity [28] was “Dose-dependent effect” and the Activity [30] was 5.2.
